Data published in ChEMBL document CHEMBL3085762, “Expeditious synthesis, enantiomeric resolution, and enantiomer functional characterization of (4-(4-bromophenyl)-3a,4,5,9b-tetrahydro-3H-cyclopenta[c]quinoline-8-sulfonamide (4BP-TQS): an allosteric agonist-positive allosteric modulator of α7 nicotinic acetylcholine receptors” (J Med Chem, 2013).
Calls of active or inactive are those of the source. The rule behind the calls is not given here.

Assays:
Format in all cases: cell-based
[1] = biological target: T1, Neuronal acetylcholine receptor subunit alpha-7 (Homo sapiens, UniProt P36544); experiment: Potency index, ratio of ACh EC50 to compound EC50 for human alpha7 nAChR expressed in Xenopus oocytes
[2] = biological target: T1, Neuronal acetylcholine receptor subunit alpha-7; experiment: Agonist activity at human alpha7 nAChR expressed in Xenopus oocytes at 60 uM after 5 mins by two-electrode voltage clamp method relative to ACh
[3] = biological target: T1, Neuronal acetylcholine receptor subunit alpha-7; experiment: Positive allosteric modulation of human alpha7 nAChR expressed in Xenopus oocytes assessed as potentiation of ACh-induced response at 30 uM measured over 5 mins by two-electrode voltage clamp method in presence of choline
Outline: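 α7-expressing Xenopus oocytes get control 60 μM ACh applications, then 300 μM choline together with 30 μM drug (racemate or single enantiomer). Potentiation is measured by two-electrode voltage clamp and normalized to the initial ACh controls.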

[4] = biological target: T1, Neuronal acetylcholine receptor subunit alpha-7; experiment: Positive allosteric modulation of human alpha7 nAChR expressed in Xenopus oocytes assessed as potentiation of ACh-induced response at 10 uM measured over 120 secs by two-electrode voltage clamp method
[5] = biological target: T1, Neuronal acetylcholine receptor subunit alpha-7; experiment: Allosteric agonist activity at human alpha7 nAChR expressed in Xenopus oocytes at 10 uM measured over 120 secs by two-electrode voltage clamp method
Outline: (§1)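 Xenopus oocytes expressing human α7 receive control 60 μM ACh, then 10 μM drug alone or with 10 μM of the other enantiomer. Pre-incubation is 30 s or 5 min, followed by ACh to assess potentiation. Responses are measured over a 120-second interval from the start of drug application. Potentiation is followed over 20 minutes. Two-electrode voltage clamp.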

[6] = biological target: T1, Neuronal acetylcholine receptor subunit alpha-7; experiment: Positive allosteric modulation of human alpha7 nAChR expressed in Xenopus oocytes assessed as potentiation of ACh-induced response at 10 uM treated 4 mins prior to ACh addition by two-electrode voltage clamp method
[7] = biological target: T1, Neuronal acetylcholine receptor subunit alpha-7; experiment: Positive allosteric modulation of human alpha7 nAChR expressed in Xenopus oocytes assessed as potentiation of ACh-induced response at 10 uM preincubated for 5 mins measured over 20 mins by two-electrode voltage clamp method; outline: as §1
[8] = biological target: T1, Neuronal acetylcholine receptor subunit alpha-7; experiment: Allosteric agonist activity at human alpha7 nAChR expressed in Xenopus oocytes at 10 uM preincubated for 5 mins by two-electrode voltage clamp method; outline: as §1
[9] = biological target: T1, Neuronal acetylcholine receptor subunit alpha-7; experiment: Positive allosteric modulation of human alpha7 nAChR expressed in Xenopus oocytes assessed as potentiation of ACh-induced response after 20 secs by two-electrode voltage clamp method
[10] = biological target: T1, Neuronal acetylcholine receptor subunit alpha-7; experiment: Allosteric agonist activity at human alpha7 nAChR expressed in Xenopus oocytes after 20 secs by two-electrode voltage clamp method
Outline: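 Human α7 nAChR in Xenopus oocytes under two-electrode voltage clamp. Control applications of 60 μM ACh come first, then a standard 20-second drug application over a range of concentrations. Net-charge response is normalized to the mean of the two initial ACh controls. At least four oocytes per condition. EC50 is taken from the concentration-response curve.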

T1 sequence (P36544 whole entry): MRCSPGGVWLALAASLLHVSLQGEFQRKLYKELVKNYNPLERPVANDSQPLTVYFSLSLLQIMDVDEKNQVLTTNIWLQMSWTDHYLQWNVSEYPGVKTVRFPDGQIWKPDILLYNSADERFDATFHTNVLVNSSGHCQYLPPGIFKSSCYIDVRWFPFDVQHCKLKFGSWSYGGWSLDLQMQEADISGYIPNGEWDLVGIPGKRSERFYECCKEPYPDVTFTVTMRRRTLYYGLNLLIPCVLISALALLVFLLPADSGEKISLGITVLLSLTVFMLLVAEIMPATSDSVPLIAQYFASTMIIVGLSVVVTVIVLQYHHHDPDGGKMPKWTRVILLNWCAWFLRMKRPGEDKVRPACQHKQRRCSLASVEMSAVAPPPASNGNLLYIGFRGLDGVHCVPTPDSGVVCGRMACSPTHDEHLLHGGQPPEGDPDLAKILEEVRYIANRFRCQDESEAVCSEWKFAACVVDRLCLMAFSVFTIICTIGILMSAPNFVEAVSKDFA

Ratio EC50 [1] | fold change (FC) [2] | Activity [3] | Activity [4] | Activity [5] | Activity [6] | Activity [7] | Activity [8] | Activity [9] | EC50 [10] [µM] | Structure (SMILES)
8 | 45 | Active | – | – | – | – | – | – | – | NS(=O)(=O)c1ccc2c(c1)[C@H]1C=CC[C@H]1C(c1ccc(Br)cc1)N2 (mixture of isomers)
– | – | – | inactive | inactive | – | – | – | – | – | NS(=O)(=O)c1ccc2c(c1)[C@@H]1C=CC[C@@H]1[C@H](c1ccc(Br)cc1)N2
– | – | Active | – | Active | Active | Active | Active | Dose-dependent effect | 28 | NS(=O)(=O)c1ccc2c(c1)[C@H]1C=CC[C@H]1[C@@H](c1ccc(Br)cc1)N2
